# A selection: hits, their analogues and other compounds. The true share with any hit is near 4.5%.
# OX1R antag-1 = antagonists of human orexin 1 receptor; O43613; CHO/OX1R cells, Fluo-8 calcium fluorescence, orexin A; inhibition, % at 5 µM; hit rate 0.43% among 330,000; AID 434989;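 active = inhibition above its plate's threshold, mean inhibition of all tested compounds on the plate plus 3 SD, cut at about 37% in these data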;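 note: 0% = orexin A challenge wells and 100% = SB-334867-A antagonist wells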
# TAAR1 agonist = agonists of human TAAR1; Q96RJ0; CHO RD-HGA16 TAAR1, Fluo-8 calcium fluorescence; vehicle wells 0%, saturating PEA agonist 100%; activation, % at 3 µM; hit rate 0.99% among 360,000; AID 624467;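 active = activation above the mean activation of all test compounds in the run plus 3 SD, cut at about 38% in these data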
# Target sequence (Q96RJ0 whole entry, looked up): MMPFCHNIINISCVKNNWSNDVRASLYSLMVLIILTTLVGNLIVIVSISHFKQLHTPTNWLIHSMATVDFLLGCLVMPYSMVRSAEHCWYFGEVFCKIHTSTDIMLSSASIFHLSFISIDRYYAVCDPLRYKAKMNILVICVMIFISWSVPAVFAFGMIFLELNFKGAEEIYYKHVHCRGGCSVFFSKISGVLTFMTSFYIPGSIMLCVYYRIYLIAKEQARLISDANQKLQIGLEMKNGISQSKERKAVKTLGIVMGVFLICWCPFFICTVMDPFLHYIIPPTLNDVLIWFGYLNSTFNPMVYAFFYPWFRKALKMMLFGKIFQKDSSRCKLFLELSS
#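 Signal – calcium-sensitive Fluo-8 signal, excitation 470-495, emission 515-575 nm · System – RD-HGA16 (CHO) cells co-expressing Gα16 and hTAAR1 · Incubation – 17-24 h seeding, 75 min 37 °C dye, 30 min RT · Compound dosing – 3 µM single concentration · Repeats – no replicates (n 1)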
# TAAR1 antag = human TAAR1 antagonism; Q96RJ0; CHO RD-HGA16 TAAR1, Fluo-8 calcium fluorescence, antagonist; inhibition, % at 3 µM; hit rate 1.5% among 360,000; AID 624466;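 active = inhibition above a per-plate cutoff, the mean inhibition of test compounds on that plate plus 3 SD, cut at about 49% in these data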;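 note: 0% = DMSO plus EC80 beta-PEA response and 100% = DMSO alone without agonist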
#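 test system = CHO RD-HGA16 cells bearing hTAAR1 | replication = singlicate | controls = DMSO-only wells and EC80 β-PEA-stimulated wells | reagent = EC80 β-phenethylamine stimulus | read-out basis = percent inhibition of PEA-evoked calcium signal, max/basal emission ratio | schedule = seeding 17-24 h prior, 75-min 37 °C, 30-min RT dye loading | signal = kinetic Fluo-8 calcium fluorescence measurement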
# GPR7 antag = antagonists of human GPR7 (neuropeptides B/W receptor 1) | GPR7-expressing cells, fluorescence antagonist assay | hit rate 1.1% among 290,000 | inhibition, % at 4.4 µM | AID 1861; in the data active = inhibition above about 16%, passing the limit was not always enough;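 note: cells stimulated with the agonist NPW; 0% = agonist with vehicle and 100% = vehicle without agonist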
# Target sequence (P48145 whole entry, looked up): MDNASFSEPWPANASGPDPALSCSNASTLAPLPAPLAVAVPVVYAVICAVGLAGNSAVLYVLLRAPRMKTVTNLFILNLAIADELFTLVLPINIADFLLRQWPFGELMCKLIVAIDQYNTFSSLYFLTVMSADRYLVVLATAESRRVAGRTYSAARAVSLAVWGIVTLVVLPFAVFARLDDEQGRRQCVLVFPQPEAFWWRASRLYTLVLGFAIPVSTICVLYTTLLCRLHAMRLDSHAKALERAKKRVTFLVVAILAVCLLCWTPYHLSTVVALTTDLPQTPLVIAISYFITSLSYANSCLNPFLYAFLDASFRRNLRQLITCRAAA
# OX1R antag-2 = blocks the human orexin 1 receptor; AID 485270; hit rate 1.8% among 330,000; O43613; OX1R-expressing cells, FRET antagonist read-out; inhibition, % at 6.6 µM; in the data active = inhibition mostly above about 38%, no sharp cut-off; inactive = mostly below about 40%;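 note: 0% = agonist challenge alone and 100% = reference antagonist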
# CHO parental Ca = counter-screen for OX1R antagonists: effect in parental CHO cells. parental CHO-K1, ATP-induced calcium, Fluo-8 fluorescence. inhibition, % at 5.6 µM. hit rate 0.63% among 330,000;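 active = inhibition above that plate's mean sample inhibition plus 3 SD, cut at about 26% in these data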;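 note: 0% = ATP-challenged DMSO wells and 100% = DMSO wells without ATP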
#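 Assay system: untransfected parental CHO cell line. Also added: ATP agonist challenge. Dosing: one dose, 5.6 µM nominal. Measured by: Fluo-8 fluorescence. Read-out: % inhibition. Benchmarks: ATP wells versus no-ATP DMSO wells. Repeats: no replicates.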
# OX1R HTRF confirm = OX1R (human) antagonism, HTRF confirmed; shares compounds with OX1R antag-2; inhibition, % at 6.6 µM; OX1R-expressing cells, HTRF antagonist assay; hit rate 49% among 1,800; in the data active = inhibition above about 55%;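 note: CHO cells expressing OX1R stimulated with orexin A at about EC80; 0% = agonist challenge alone and 100% = reference antagonist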
# CHO-K1 HTRF cnt = counter-screen for OX1R antagonists: effect in parental CHO-K1 cells. inhibition, % at 6.6 µM. hit rate 48% among 1,800. shares compounds with OX1R antag-2. AID 493232. HTRF counterscreen; in the data active = inhibition above about 17%;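 note: 0% = agonist challenge with vehicle and 100% = vehicle alone without agonist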
# * marks the source's active call; other numbers are inactive results; x = not tested or not shown.
SMILES,OX1R antag-1,TAAR1 agonist,TAAR1 antag,GPR7 antag,OX1R antag-2,CHO parental Ca,OX1R HTRF confirm,CHO-K1 HTRF cnt
O=[n+]1cc(-c2cc3ccccc3o2)n([O-])c2c1CCCC2,-8,1,-1,x,89*,-12,35,44*
O=[N+]([O-])c1ccc(-n2cccn2)c(-c2nn[nH]n2)c1,-13,5,1,-8,108*,-14,37,54*
CNc1ccc(/C=C(\CCC(=O)O)c2nc3ccccc3s2)cc1[N+](=O)[O-],-5,1,-2,-6,87*,15,24,12
CSCCC(NC(=O)c1ccccc1Br)C(=O)NCC(C)(C)N1CCOCC1 (stereo not drawn),-5,0,0,x,10,-6,x,x
Nc1ccn([C@@H]2O[C@H](C(=O)N3CCN(CCO)CC3)[C@@H](O)[C@H]2O)c(=O)n1,x,1,7,x,x,x,x,x
O=C(NCC1CCCO1)c1cc2ccccc2o1 (stereo not drawn),-12,0,-5,-11,9,-2,x,x
Cc1ccccc1NC(=O)c1cccc(C(=O)Nc2ccccc2C)c1,-34,0,-48,x,11,-9,x,x
COc1ccc(N=Nc2nc3cc(Br)c(Br)cc3n2C)c(OC)c1,27,10,6,-4,84*,11,88*,19*
Cc1c(Cl)c([N+](=O)[O-])nn1CCCC(=O)N(Cc1ccccc1)Cc1ccccc1,23,0,22,11,84*,-16,85*,4
C=CCNCCCCOc1c(Cl)cc(C)cc1Br,-16,30,-6,-3,16,-6,x,x
COCc1cc(N2CCNC[C@H]2C)ccc1N1C[C@@H](C)O[C@@H](C)C1,x,1,-4,x,x,x,x,x
CC(=O)N1CCn2c3c(c(=O)c4cc(C)ccc42)CCC31 (stereo not drawn),-11,3,6,-5,82*,-5,29,13
Cc1csc(NC(=O)CSc2nncn2C)n1,-16,3,-1,-4,23,4,x,x
COc1ccccc1NC(=O)CS(=O)(=O)c1cccc2nsnc12,-24,15,-4,-7,100*,-2,36,37*
O=c1c(O)c(-c2ccccc2)oc2ccccc12,x,15,-5,x,x,x,x,x
CCOC(=O)c1ccc(NC(=O)c2cc3ccccc3o2)cc1,18,5,47,-9,77*,-24,72*,0
COc1ccc(C(=O)N/N=C\C(C)=C\c2ccccc2)cc1OC,-9,17,11,x,30,2,x,x
Cc1cccc(C)c1NC(=S)NCCc1ccccn1,-18,3,-16,-6,4,-1,x,x
C[C@H](O)[C@@H]1C(=O)N2CCc3c([nH]c4ccccc34)[C@@H]2C[C@@H]1N(C)S(=O)(=O)c1ccccc1,x,6,5,x,x,x,x,x
O=[N+]([O-])c1ccc(-[n+]2ccc3ccccc3c2)c([N+](=O)[O-])c1,-5,16,-3,x,78*,-3,47,60*
Nc1c([N+](=O)[O-])cnnc1-c1ccccc1,2,1,-13,-10,80*,-8,93*,101*
CCN1CCN(CCCNC(=O)c2cc3cc4ccc(OC)cc4nc3o2)CC1,-30,x,x,-8,104*,-23,37,41*
CCCCOc1ccc(OCCSc2nc3ccccc3n2CC(=O)O)cc1,8,-2,1,27,16,-9,x,x
CC(=O)Nc1c([N+](=O)[O-])cc2[nH]c(=O)[nH]c2c1[N+](=O)[O-],-12,1,0,-1,185*,-3,50,71*
O=S(=O)(c1cccc2nsnc12)N1CCN(c2ncccn2)CC1,-16,7,21,-6,84*,-17,25,20*
SMILES,OX1R antag-1,TAAR1 agonist,TAAR1 antag,GPR7 antag,OX1R antag-2,CHO parental Ca,OX1R HTRF confirm,CHO-K1 HTRF cnt
O=C(NCC1CCCO1)c1ccc2c(c1)S(=O)(=O)c1ccccc1C2=O (stereo not drawn),-14,8,11,x,81*,-20,61*,63*
O=C1c2ccc(Oc3ccc4c(c3)C(=O)N(CCCO)C4=O)cc2C(=O)N1CCCO,-5,18,-7,-10,136*,-20,45,25*
NC(=O)CSc1nnc(-c2ccccn2)n1Cc1ccco1,-14,1,-27,-12,14,-24,x,x
Cc1ccccc1Nc1nc(N)nc(COC(=O)c2ccco2)n1,-4,4,1,x,6,-11,x,x
CCC(NC(=O)c1ccc([N+](=O)[O-])cc1[N+](=O)[O-])c1ccccc1 (stereo not drawn),-7,16,6,-5,114*,-1,55*,50*
C=CCNC1=C(Cl)C(=O)c2ccccc2C1=O,-2,-1,6,-2,140*,-11,64*,94*
COC(=O)[C@]12CCCCC=C1N(Cc1ccc(Cl)cc1Cl)C(=O)[C@H](CC(=O)NCCCCc1ccccc1)C2,x,3,-35,x,x,x,x,x
Cc1nnc(NC(=O)CC(C)c2ccccc2)s1 (stereo not drawn),-1,5,-13,-4,19,-4,x,x
N/C(=N\OC(=O)Nc1ccccc1)c1ncc([N+](=O)[O-])s1,-14,1,-16,-9,127*,1,51,79*
O=C(NCc1ccco1)C1CCCN(S(=O)(=O)c2cccc3nsnc23)C1 (stereo not drawn),-13,3,20,-11,78*,3,31,34*
CNC12CCc3cc(OC)c(OC)c(c31)-c1cc3c(cc1C2)OCO3 (stereo not drawn),x,-2,-24,x,x,x,x,x
COC(=O)C1=C(C)N(Cc2ccccc2C(F)(F)F)C(=NCc2ccc(C(F)(F)F)cc2)NC1c1ccccc1 (stereo not drawn),x,3,-16,x,x,x,x,x
Cc1noc(C)c1CS(=O)(=O)c1ccc([N+](=O)[O-])cc1,-7,3,-1,-3,107*,10,58*,58*
CCc1nc(N)nc(N)c1-c1ccc(NCCN)c([N+](=O)[O-])c1,x,13,-4,x,x,x,x,x
O=C(c1ccccc1NS(=O)(=O)c1cccc([N+](=O)[O-])c1)N1CCCC1,0,0,-5,-15,78*,-11,20,7
CS(=O)(=O)c1ccc(S(=O)(=O)N2CCN(C(=O)C(O)c3ccccc3)CC2)cc1 (stereo not drawn),x,1,9,x,x,x,x,x
COc1ccc2c(c1OC)C(=O)N1c3ccccc3SC21 (stereo not drawn),-23,9,6,-1,32,-29,x,x
O=C(CSc1nc(O)c(C2CCCCC2)c(=O)[nH]1)Nc1ccccc1Cl,-10,0,-4,-3,79*,-13,20,1
C=CCN1C(=O)S/C(=C\c2ccc3c(c2)n(C)c(=O)n3C)C1=O,-3,8,13,-6,10,-7,x,x
